Screening results from PubChem.
Shown are actives, neighbours in structure and some others; about 2% of the full set was active somewhere.
RAD52 inh: blocks human RAD52 DNA annealing | inhibition, % at 18.7 µM | P43351 | 360,000 tested, 0.46% active | recombinant RAD52 DNA annealing, FRET fluorescence;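 active means every replicate showing at least 50% inhibition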
PglD inh: blocks C. jejuni PglD acetyltransferase activity | 360,000 tested, 0.098% active | purified PglD enzyme, DTNB colorimetric CoA detection | inhibition, % at 12.5 µM; in the data active means inhibition above about 16%, passing the limit was not always enough
rRNA inh HTS: selective bacterial rRNA inhibition in E. coli; E. coli WT GFP vs humanized-ribosome RFP mutants, fluorescence, 24 h; stronger effect = lower value; DMSO median 0, no signal -100; GFP signal change (wild-type ribosome), % (concentration not given with the values); 350,000 tested, 1.6% active; AID 720706;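 active means significant combined selectivity score with lowered wild-type GFP, culture density cut under 30%, mutant RFP and density less affected; inactive means any of these conditions unmet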
Xi reactivation: X-chromosome reactivation activator | activation, % at 7.58 µM | AID 743238 | XiGFP mouse fibroblasts, % GFP-positive cells imaging, 3 d; cells co-treated with 5-aza-dC sensitizer; scaled so ellipticine positive control = 100% | 360,000 tested, 0.055% active;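 active means mean normalized replicate activation at least 10% and every replicate at or above 10%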
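Material: XiGFP fibroblasts, SV40-immortalized. Buffer or medium: DMEM plus 5-aza-dC sensitizer. Compound: single concentration per compound, delivered by pin transfer. Times: 3 days compound exposure. Controls: ellipticine 6 µM.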
RAD54 branch: inhibitors of human RAD54 branch migration. AID 602329. 360,000 tested, 0.14% active. Q92698. RAD54 Holliday junction branch migration, FAM/BHQ fluorescence. inhibition, % at 10.4 µM;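 active means mean normalized replicate activity at least 40 and at least half of replicates scoring 40 or more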;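 further: inhibitors cause a drop in the FAM fluorescence signal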
E-sel inducer: E-selectin induction on HUVECs. P16581. HUVEC E-selectin immunofluorescence imaging; normalized: neutral wells 0, TNF-alpha wells 100. activation, % at 7.58 µM. 260,000 tested, 0.37% active. AID 686992;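 active means mean E-selectin-positive cell signal at least 10% of the positive control, reached in at least 60% of replicates, without over 20% cell loss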
Target sequence (P16581 whole entry, looked up): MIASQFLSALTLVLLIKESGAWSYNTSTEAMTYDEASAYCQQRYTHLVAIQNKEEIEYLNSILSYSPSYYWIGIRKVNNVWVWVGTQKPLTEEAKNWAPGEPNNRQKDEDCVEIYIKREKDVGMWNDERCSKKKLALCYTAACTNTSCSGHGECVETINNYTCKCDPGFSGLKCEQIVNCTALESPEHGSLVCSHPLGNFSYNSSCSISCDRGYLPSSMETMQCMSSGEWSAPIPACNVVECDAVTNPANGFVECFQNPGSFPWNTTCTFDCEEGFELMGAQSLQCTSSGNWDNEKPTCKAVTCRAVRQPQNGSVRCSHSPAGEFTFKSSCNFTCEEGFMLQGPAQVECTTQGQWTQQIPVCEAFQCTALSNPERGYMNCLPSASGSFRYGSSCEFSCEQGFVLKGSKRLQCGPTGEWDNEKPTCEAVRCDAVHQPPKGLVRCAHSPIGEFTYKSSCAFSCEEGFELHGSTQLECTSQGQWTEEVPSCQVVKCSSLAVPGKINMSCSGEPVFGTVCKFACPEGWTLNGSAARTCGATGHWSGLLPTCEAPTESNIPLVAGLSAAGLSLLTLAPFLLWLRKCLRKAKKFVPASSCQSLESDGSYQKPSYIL
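Assay system: HUVEC, human umbilical vein endothelial cells / Amount: 3,000 HUVEC/well / Controls: TNF-alpha positive control, DMSO neutral control / Compound dosing: single concentration / Medium: EGM-2 over gelatin coat / Evaluation: percent E-selectin-positive cells / Signal: immunofluorescence imaging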
Each line names hits and unclear results; the compound was inactive in the other large screens; ! = not active in a repeat.

COc1ccc(-n2nnnc2C(CCc2ccccc2)N2CCC3(CC2)C(=O)NCN3c2ccccc2)cc1 (configuration not stated)	none
COc1cc(/C=C2\C[C@H]3[C@@H]4CC=C5C[C@@H](N6CCCC6)CC[C@]5(C)[C@H]4CC[C@]3(C)[C@H]2O)cc(OC)c1OC	rRNA inh HTS -21.4 (no result: PglD inh, RAD54 branch)
O=C(Cc1cccnc1)N1CCCCN2[C@H](CO)[C@@H](c3ccc(/C=C/c4ccccc4)cc3)[C@@H]2C1	none
O=c1c2ccccc2nc(/C=C/c2ccccc2O)n1-c1ccccc1O	none (no result: PglD inh, RAD54 branch)
C[C@]12CCC(=O)C=C1CC[C@@H]1C2[C@H](O)C[C@]2(C)C(=O)CCC12 (some centres not stated)	rRNA inh HTS -25.7
CCOC(=O)c1c(C)n(CCN2CCN(C)CC2)c2ccc(OC)cc12	none (no result: RAD52 inh, rRNA inh HTS, Xi reactivation, E-sel inducer)
CCN1[C@@H]2Cn3c(ccc(-c4cccc(C(=O)N(C)C)c4)c3=O)[C@H]1[C@@H](C(=O)OC)[C@@H]2CO	none
Cc1nc2ccccc2c(=O)n1-c1ccccc1[N+](=O)[O-]	none (no result: PglD inh, RAD54 branch)
COCCNC(=O)c1c(N)n(CCC(C)C)c2nc3ccccc3nc12	none (no result: RAD52 inh, rRNA inh HTS, Xi reactivation, E-sel inducer)
CC12C=CC(=O)C=C1CCC1C2C(=O)CC2(C)C(=O)CCC12 (configuration not stated)	none
COc1ccc(C#Cc2ccc([C@H]3[C@H](CO)N4CCCCN(C(=O)Cc5ccncc5)C[C@@H]34)cc2)cc1	none
O=C1NCN(c2ccccc2)C12CCN(C(c1nnnn1Cc1ccccc1)C1CC1)CC2 (configuration not stated)	none
Nc1c(C(=O)NCc2ccco2)c2nc3ccccc3nc2n1CCN1CCCCC1	RAD54 branch 74.8 (no result: RAD52 inh, rRNA inh HTS, Xi reactivation, E-sel inducer)
CNc1ccc2nc3ccccc3[n+](C)c2c1	RAD54 branch 98.3
CN1C(=O)C(=Cc2coc3ccccc3c2=O)C(=O)N(C)C1=O	E-sel inducer 36.3 (no result: PglD inh, RAD54 branch)
CCCC[N+]12CCC(CC1)C(C(O)(c1ccccc1)c1ccccc1)C2 (configuration not stated)	E-sel inducer 53.4 (no result: PglD inh, RAD54 branch)
C[n+]1c2ccccc2nc2ccc(NCCO)cc21	RAD54 branch 75.3 (no result: E-sel inducer)
CCOC(=O)C1(CCOc2ccccc2)CCN(C2Cc3ccccc3C2)CC1	none (no result: PglD inh, RAD54 branch, E-sel inducer)
COc1ccc(NP(=O)(Oc2cccc(C)c2)Oc2cccc(C)c2)cc1OC	rRNA inh HTS -18.5 (no result: PglD inh, RAD54 branch)
O=C1NCN(c2ccccc2)C12CCN(C(c1ccccc1)c1nnnn1Cc1ccccc1)CC2 (configuration not stated)	rRNA inh HTS -20.7
CC(C)N(C(=O)CCl)c1ccccc1	E-sel inducer 83.2 (no result: rRNA inh HTS)
C/C(=N\NC(=O)c1ccccc1O)c1c(O)n(C2CCCCC2)c(=O)[nH]c1=O	rRNA inh HTS -18.4 (no result: E-sel inducer)
COC(=O)[C@@H]1[C@@H](CO)[C@@H]2Cn3c(ccc(-c4ccc(F)cc4)c3=O)[C@H]1N2Cc1ccccc1	none
CC(C)NC(=O)N1C[C@@H]2C(c3ccccc3)[C@H](C1)N2CC1CC1 (some centres not stated)	none (no result: RAD52 inh, PglD inh, RAD54 branch, E-sel inducer)
Cc1cccc(OP(=O)(Nc2ccc(F)cc2)Oc2cccc(C)c2)c1	none (no result: PglD inh, RAD54 branch)
O=C(O)[C@@H]1[C@@H](CO)[C@@H]2Cn3c(ccc(-c4cncnc4)c3=O)[C@H]1N2C(=O)NC1CCCC1	none
O=c1c2ccccc2nc(/C=C\c2ccccc2[N+](=O)[O-])n1-c1ccccc1O	rRNA inh HTS -28.8 (no result: E-sel inducer)
O=c1c2ccccc2nc(/C=C/c2ccccc2F)n1-c1ccccc1O	rRNA inh HTS -23.9
O=C1CNC[C@@H]2[C@H](c3ccc(Br)cc3)[C@@H](CO)N12	none (no result: PglD inh, RAD54 branch)
C/C(=N\NC(=O)c1ccccc1Cl)c1c(O)n(C2CCCCC2)c(=O)[nH]c1=O	rRNA inh HTS -32.5 (no result: E-sel inducer)
O=C1CNC[C@H]2[C@@H](c3ccc(Br)cc3)[C@@H](CO)N12	none (no result: PglD inh, RAD54 branch, E-sel inducer)
COc1ccc(-n2nnnc2C(CCSC)N2CCC3(CC2)C(=O)NCN3c2ccccc2)cc1 (configuration not stated)	rRNA inh HTS -21.1
Cc1cccn2c(=O)c3c(nc12)N1CCCCCC1C1(C3)C(=O)N(C)C(=O)N(C)C1=O (configuration not stated)	E-sel inducer 55.1
C/C(=N\NC(=O)c1ccccc1)c1c(O)n(C2CCCCC2)c(=O)[nH]c1=O	none
CCOc1ccc(-c2cc(C)[n+](CCN3CCOCC3)c(-c3ccc(OCC)cc3)c2)cc1	rRNA inh HTS -53.4 (no result: PglD inh, RAD54 branch)
O=C(c1ccc(F)cc1Cl)N1CCC2(CC1)OCCO2	none (no result: E-sel inducer)
CC=Cc1ccc2n(c1=O)C[C@H]1[C@H](CO)[C@@H](C(=O)N(C)C)N[C@@H]21 (mixture of isomers)	none
O=S(=O)(c1ccc(Cl)cc1)N1Cc2ccc(Br)cc2-n2nncc2C1	none (no result: PglD inh, RAD54 branch)
COC(=O)[C@H]1[C@H](CO)[C@H]2Cn3c(ccc(-c4ccc(OC)cc4)c3=O)[C@@H]1N2C(=O)c1ccccc1F	none
CCN1/C(=C/C=C/C2=[N+](CC)c3ccccc3C2(C)C)C(C)(C)c2ccccc21	E-sel inducer 130.6
CSCCC(NC(=O)CCC(=O)OC1CC[C@H]2[C@@H]3CC[C@H]4CC(=O)CC[C@]4(C)[C@H]3CC[C@]12C)C(=O)O (some centres not stated)	rRNA inh HTS -24.4
Clc1cc(Cl)cc(NC2=NCCS2)c1	rRNA inh HTS -25.5
NCCc1c(Cc2ccccc2)[nH]c2ccccc12	rRNA inh HTS -19.9
COC(=O)[C@@H]1[C@@H](CO)[C@@H]2Cn3c(ccc(/C=C/c4ccccc4)c3=O)[C@H]1N2C(=O)C1CC1	none
COc1cc2c(cc1OC)CN(c1ccc([N+](=O)[O-])c(C(F)(F)F)c1)CC2	rRNA inh HTS -18.8 (no result: PglD inh, RAD54 branch)
C[C@]12CC[C@@H](O)CC1=CCC1C2CC[C@@]2(C)C1CC[C@@H]2N (some centres not stated)	none
C/C=C/c1ccc(C2[C@@H]3CN(C(=O)CN(C)C)C[C@H]2N3)cc1 (some centres not stated)	RAD52 inh 57.8! (no result: PglD inh, RAD54 branch)
CCOC(=O)c1cnc(SCc2ccc(Cl)c(Cl)c2)nc1N1CC1	rRNA inh HTS -7.9
COC(=O)[C@H]1[C@H](CO)[C@H]2Cn3c(ccc(C4=CCCC4)c3=O)[C@@H]1N2Cc1ccccn1	none
CCOC(=O)c1c(C)n(CC(O)CN2CCOCC2)c2cc(Br)c(OC)cc12 (configuration not stated)	rRNA inh HTS -42.5 (no result: PglD inh, RAD54 branch)
C[C@]12C=CC(=O)C=C1CC[C@@H]1[C@@H]2CC[C@]2(C)C(=O)CC[C@@H]12	rRNA inh HTS -22.9 (no result: Xi reactivation, E-sel inducer)
